Measurements reported in ChEMBL document CHEMBL1944570, “Discovery of 4''-ether linked azithromycin-quinolone hybrid series: influence of the central linker on the antibacterial activity” (ACS Med Chem Lett, 2011).
In brackets after ≈: the same amount, converted by molar mass.

Columns and labels:
Type in all cases: functional
[1] = system: Staphylococcus aureus; assay: Antibacterial activity against ciprofloxacin-resistant Staphylococcus aureus by agar microdilution method
How it was run: (§1)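 MIC by agar microdilution following NCCLS standards; strains drawn from the PLIVA Research Institute culture collection. MIC reported in μg/mL.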

[2] = system: Staphylococcus aureus; assay: Antibacterial activity against erythromycin-susceptible Staphylococcus aureus by agar microdilution method
How it was run: (§2)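 Agar microdilution MIC per NCCLS standards against strains from the Pliva Research Institute culture collection; values in µg/mL. Panel included erythromycin-susceptible strains and strains with inducible or constitutive MLS resistance.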

[3] = system: Staphylococcus aureus; assay: Antibacterial activity against Staphylococcus aureus with inducible resistance to MLS by agar microdilution method; how it was run: as §1
[4] = system: Staphylococcus aureus; assay: Antibacterial activity against constitutive MLS resistant Staphylococcus aureus by agar microdilution method; how it was run: as §1
[5] = system: Staphylococcus aureus; assay: Antibacterial activity against efflux mediated macrolide resistant Staphylococcus aureus by agar microdilution method; how it was run: as §1
[6] = system: Streptococcus pneumoniae; assay: Antibacterial activity against erythromycin-susceptible Streptococcus pneumoniae by agar microdilution method; how it was run: as §1
[7] = system: Streptococcus pneumoniae; assay: Antibacterial activity against constitutive MLS resistant Streptococcus pneumoniae by agar microdilution method; how it was run: as §1
[8] = system: Streptococcus pneumoniae; assay: Antibacterial activity against efflux mediated macrolide resistant Streptococcus pneumoniae by agar microdilution method; how it was run: as §1
[9] = system: Streptococcus pyogenes; assay: Antibacterial activity against erythromycin-susceptible Streptococcus pyogenes by agar microdilution method; how it was run: as §1
[10] = system: Streptococcus pyogenes; assay: Antibacterial activity against Streptococcus pyogenes with inducible resistance to MLS by agar microdilution method; how it was run: as §1
[11] = system: Streptococcus pyogenes; assay: Antibacterial activity against constitutive MLS resistant Streptococcus pyogenes by agar microdilution method; how it was run: as §1
[12] = system: Streptococcus pyogenes; assay: Antibacterial activity against efflux mediated macrolide resistant Streptococcus pyogenes by agar microdilution method; how it was run: as §1
[13] = system: Haemophilus influenzae; assay: Antibacterial activity against Haemophilus influenzae B0529 by agar microdilution method; how it was run: as §2
[14] = system: Moraxella catarrhalis; assay: Antibacterial activity against Moraxella catarrhalis by agar microdilution method; how it was run: as §2

| SMILES | MIC [1] [mg/L] | MIC [2] [mg/L] | MIC [3] [mg/L] | MIC [4] [mg/L] | MIC [5] [mg/L] | MIC [6] [mg/L] | MIC [7] [mg/L] | MIC [8] [mg/L] | MIC [9] [mg/L] | MIC [10] [mg/L] | MIC [11] [mg/L] | MIC [12] [mg/L] | MIC [13] [mg/L] | MIC [14] [mg/L] |
| --- | --- | --- | --- | --- | --- | --- | --- | --- | --- | --- | --- | --- | --- | --- |
| CC[C@H]1OC(=O)[C@H](C)[C@@H](O[C@H]2C[C@@](C)(OC)[C@@H](OCCNCCNc3cc4c(=O)c(C(=O)O)cn(C5CC5)c4cc3Cl)[C@H](C)O2)[C@H](C)[C@@H](O[C@@H]2O[C@H](C)C[C@H](N(C)C)[C@H]2O)[C@](C)(O)C[C@@H](C)CN(C)[C@H](C)[C@@H](O)[C@]1(C)O | ≥ 64 | 4 (≈ 3.65 µM) | 64 (≈ 58.4 µM) | > 64 | 8 (≈ 7.29 µM) | ≤ 0.125 | 64 (≈ 58.4 µM) | 0.25 (≈ 0.228 µM) | ≤ 0.125 | 1 (≈ 0.912 µM) | 16 (≈ 14.6 µM) | 8 (≈ 7.29 µM) | 2 (≈ 1.82 µM) | 0.5 (≈ 0.456 µM) |
| CC[C@H]1OC(=O)[C@H](C)[C@@H](O[C@H]2C[C@@](C)(OC)[C@@H](OCCNCCNc3cc4c(cc3F)c(=O)c(C(=O)O)cn4C3CC3)[C@H](C)O2)[C@H](C)[C@@H](O[C@@H]2O[C@H](C)C[C@H](N(C)C)[C@H]2O)[C@](C)(O)C[C@@H](C)CN(C)[C@H](C)[C@@H](O)[C@]1(C)O | ≥ 64 | 2 (≈ 1.85 µM) | 64 (≈ 59.2 µM) | 64 (≈ 59.2 µM) | 2 (≈ 1.85 µM) | ≤ 0.125 | 32 (≈ 29.6 µM) |  | ≤ 0.125 |  | 1 (≈ 0.926 µM) | 1 (≈ 0.926 µM) | 4 (≈ 3.7 µM) | 1 (≈ 0.926 µM) |
| CC[C@H]1OC(=O)[C@H](C)[C@@H](O[C@H]2C[C@@](C)(OC)[C@@H](OCCNCCOCCNc3cc4c(cc3F)c(=O)c(C(=O)O)cn4C3CC3)[C@H](C)O2)[C@H](C)[C@@H](O[C@@H]2O[C@H](C)C[C@H](N(C)C)[C@H]2O)[C@](C)(O)C[C@@H](C)CN(C)[C@H](C)[C@@H](O)[C@]1(C)O | ≥ 64 | 8 (≈ 7.11 µM) | 64 (≈ 56.9 µM) | > 64 | 8 (≈ 7.11 µM) | ≤ 0.125 | 2 (≈ 1.78 µM) |  | ≤ 0.125 |  | 2 (≈ 1.78 µM) | 1 (≈ 0.889 µM) | 8 (≈ 7.11 µM) | 8 (≈ 7.11 µM) |
| CC[C@H]1OC(=O)[C@H](C)[C@@H](O[C@H]2C[C@@](C)(OC)[C@@H](OCCNCCOCCOCCNc3cc4c(=O)c(C(=O)O)cn(C5CC5)c4cc3Cl)[C@H](C)O2)[C@H](C)[C@@H](O[C@@H]2O[C@H](C)C[C@H](N(C)C)[C@H]2O)[C@](C)(O)C[C@@H](C)CN(C)[C@H](C)[C@@H](O)[C@]1(C)O | ≥ 64 | 4 (≈ 3.38 µM) | 64 (≈ 54 µM) | 32 (≈ 27 µM) | 1 (≈ 0.844 µM) | ≤ 0.125 | 64 (≈ 54 µM) |  | ≤ 0.125 |  | 2 (≈ 1.69 µM) | 2 (≈ 1.69 µM) | 4 (≈ 3.38 µM) | 1 (≈ 0.844 µM) |
| CC[C@H]1OC(=O)[C@H](C)[C@@H](O[C@H]2C[C@@](C)(OC)[C@@H](OCCCC(=O)NCCNc3cc4c(=O)c(C(=O)O)cn(C5CC5)c4cc3Cl)[C@H](C)O2)[C@H](C)[C@@H](O[C@@H]2O[C@H](C)C[C@H](N(C)C)[C@H]2O)[C@](C)(O)C[C@@H](C)CN(C)[C@H](C)[C@@H](O)[C@]1(C)O | ≥ 64 | 4 (≈ 3.51 µM) | 32 (≈ 28.1 µM) | 64 (≈ 56.2 µM) | 4 (≈ 3.51 µM) | 0.5 (≈ 0.439 µM) | 0.5 (≈ 0.439 µM) | ≤ 0.125 | ≤ 0.125 | 0.25 (≈ 0.22 µM) | 2 (≈ 1.76 µM) | 2 (≈ 1.76 µM) | 8 (≈ 7.02 µM) | 4 (≈ 3.51 µM) |
| CC[C@H]1OC(=O)[C@H](C)[C@@H](O[C@H]2C[C@@](C)(OC)[C@@H](OCCCC(=O)NCCOCCNc3cc4c(=O)c(C(=O)O)cn(C5CC5)c4cc3Cl)[C@H](C)O2)[C@H](C)[C@@H](O[C@@H]2O[C@H](C)C[C@H](N(C)C)[C@H]2O)[C@](C)(O)C[C@@H](C)CN(C)[C@H](C)[C@@H](O)[C@]1(C)O | ≥ 64 | 2 (≈ 1.69 µM) | 64 (≈ 54.1 µM) | 64 (≈ 54.1 µM) | 8 (≈ 6.76 µM) | ≤ 0.125 | 4 (≈ 3.38 µM) | 0.25 (≈ 0.211 µM) | ≤ 0.125 |  | 2 (≈ 1.69 µM) | 1 (≈ 0.845 µM) | 4 (≈ 3.38 µM) | 4 (≈ 3.38 µM) |
| CC[C@H]1OC(=O)[C@H](C)C(=O)[C@H](C)[C@@H](O[C@@H]2O[C@H](C)C[C@H](N(C)C)[C@H]2O)[C@](C)(OCC=Cc2cnc3ccccc3c2)C[C@@H](C)C(=O)[C@H](C)[C@H]2NC(=O)O[C@@]21C [CETHROMYCIN] | ≥ 64 | ≤ 0.125 | 0.25 (≈ 0.326 µM) | > 64 | 0.25 (≈ 0.326 µM) | ≤ 0.125 |  |  | ≤ 0.125 |  | 1 (≈ 1.31 µM) |  | 1 (≈ 1.31 µM) | ≤ 0.125 |
